ChEMBL document CHEMBL1833940, “Discovery of 3-(2,6-dichloro-3,5-dimethoxy-phenyl)-1-{6-[4-(4-ethyl-piperazin-1-yl)-phenylamino]-pyrimidin-4-yl}-1-methyl-urea (NVP-BGJ398), a potent and selective inhibitor of the fibroblast growth factor receptor family of receptor tyrosine kinase” (J Med Chem, 2011)
The source made the active and inactive calls. The calls are words filed in the database; no cut-off is given here.

Experiments:
[1] = target: Protein kinase C alpha type (Homo sapiens, UniProt P17252); test: Inhibition of recombinant PKCalpha
In short: (§1)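 Purified recombinant kinases under optimized conditions with peptide substrates. ATP was set at each kinase's Km. Phosphorylation was read by microfluidic mobility-shift separation of substrate and product; IC50 determined.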

[2] = Cmax in plasma of RT112/luc1 cells implanted athymic nude mouse at 20 mg/kg, po by LC/MS/MS analysis; assay type: ADME, organism-based; design: dose 20 mg/kg, route oral
In short: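 Female athymic nude mice carried subcutaneous RT112/luc1 tumors (5×10^6 cells, 50% Matrigel; about 300–400 mm3). Dosing was either 5 mg/kg iv by tail vein in NMP/PEG200 (1:9) or 20 mg/kg oral suspension in PEG300/D5W (2:1). Groups of mice (n = 4) were sacrificed at 0.083–24 h. Plasma and tumor levels were measured by LC-MS/MS (LOQ 5 ng/mL, 10 ng/g).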

[3] = target: Tyrosine-protein kinase Yes (Homo sapiens, UniProt P07947); test: Inhibition of recombinant YES kinase; in short: as §1
[4] = target: Casein kinase I isoform gamma-3 (Homo sapiens, UniProt Q9Y6M4); test: Inhibition of recombinant CK1-gamma3; in short: as §1
Sequence of Casein kinase I isoform gamma-3 (Q9Y6M4 whole entry, canonical isoform): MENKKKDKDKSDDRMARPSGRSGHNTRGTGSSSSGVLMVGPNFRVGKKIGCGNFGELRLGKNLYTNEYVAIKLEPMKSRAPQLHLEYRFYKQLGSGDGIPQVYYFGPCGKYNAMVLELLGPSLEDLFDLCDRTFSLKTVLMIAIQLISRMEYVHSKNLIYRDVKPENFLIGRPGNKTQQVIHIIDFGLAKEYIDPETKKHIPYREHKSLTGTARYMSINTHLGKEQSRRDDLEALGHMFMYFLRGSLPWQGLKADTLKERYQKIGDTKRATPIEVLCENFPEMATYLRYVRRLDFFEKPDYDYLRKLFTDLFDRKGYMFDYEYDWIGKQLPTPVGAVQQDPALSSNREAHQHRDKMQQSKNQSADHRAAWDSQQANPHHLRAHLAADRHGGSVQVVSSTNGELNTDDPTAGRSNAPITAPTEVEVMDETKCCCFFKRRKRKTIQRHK

[5] = target: Vascular endothelial growth factor receptor 2 (Homo sapiens, UniProt P35968); test: Inhibition of recombinant VEGFR2
In short: (§2)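 Purified recombinant kinases under optimized conditions, with peptide substrates and ATP at each kinase's Km. Phosphorylation was read out by microfluidic mobility shift, and IC50 values were obtained.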

[6] = Inhibition of recombinant PKA
In short: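 Purified recombinant kinases with peptide substrates and ATP at each kinase's Km. Read-out was microfluidic mobility shift.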

[7] = target: Tyrosine-protein kinase JAK2 (Homo sapiens, UniProt O60674); test: Inhibition of recombinant JAK2
Sequence of Tyrosine-protein kinase JAK2 (O60674 whole entry): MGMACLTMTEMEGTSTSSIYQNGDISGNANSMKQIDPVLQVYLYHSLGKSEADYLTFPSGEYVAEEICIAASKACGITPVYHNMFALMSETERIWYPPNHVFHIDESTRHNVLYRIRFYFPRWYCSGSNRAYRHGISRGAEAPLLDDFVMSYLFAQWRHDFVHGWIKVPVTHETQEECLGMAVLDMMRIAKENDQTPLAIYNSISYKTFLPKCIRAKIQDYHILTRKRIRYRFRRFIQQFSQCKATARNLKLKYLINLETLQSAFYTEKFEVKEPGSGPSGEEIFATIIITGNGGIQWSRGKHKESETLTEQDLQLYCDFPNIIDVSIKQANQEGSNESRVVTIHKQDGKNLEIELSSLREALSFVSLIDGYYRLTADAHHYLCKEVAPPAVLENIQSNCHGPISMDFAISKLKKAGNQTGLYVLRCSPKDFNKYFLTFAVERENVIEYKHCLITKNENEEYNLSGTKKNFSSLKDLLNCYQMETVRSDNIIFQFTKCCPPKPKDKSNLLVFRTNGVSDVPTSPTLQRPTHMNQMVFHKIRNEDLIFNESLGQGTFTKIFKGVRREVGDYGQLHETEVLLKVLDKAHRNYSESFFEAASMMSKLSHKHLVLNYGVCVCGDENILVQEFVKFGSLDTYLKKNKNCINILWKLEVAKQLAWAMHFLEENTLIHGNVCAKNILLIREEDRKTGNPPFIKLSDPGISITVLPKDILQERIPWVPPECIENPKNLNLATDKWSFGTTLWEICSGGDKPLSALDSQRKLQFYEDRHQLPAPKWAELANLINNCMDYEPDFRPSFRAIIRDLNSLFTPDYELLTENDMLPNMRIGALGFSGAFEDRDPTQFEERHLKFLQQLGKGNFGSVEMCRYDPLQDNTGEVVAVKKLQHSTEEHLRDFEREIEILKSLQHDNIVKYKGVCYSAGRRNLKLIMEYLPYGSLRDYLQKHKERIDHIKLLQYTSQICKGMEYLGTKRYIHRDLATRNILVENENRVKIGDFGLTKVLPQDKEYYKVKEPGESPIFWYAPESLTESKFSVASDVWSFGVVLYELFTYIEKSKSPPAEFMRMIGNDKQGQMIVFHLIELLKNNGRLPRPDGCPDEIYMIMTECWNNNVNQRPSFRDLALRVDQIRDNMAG
In short: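 Purified recombinant kinases were tested under optimized conditions with peptide substrates. ATP was set at each kinase's Km. Phosphorylation was read out by microfluidic mobility shift, and IC50 values were determined.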

[8] = target: Glycogen synthase kinase-3 beta (Homo sapiens, UniProt P49841); test: Inhibition of recombinant GSK3-beta; in short: as §1
[9] = test system: Rattus norvegicus; test: Toxicity in nude Rowett rat xenografted with human RT112 cells assessed as weight loss at 15 mg/kg, po qd administered for 20 days; assay type: organism-based, RT-112; design: dose 15 mg/kg, route oral; settings: in vivo, 480 h
In short: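 Female nude Rowett rats carried subcutaneous RT112 tumors (1 × 10^6 cells in Matrigel), starting at about 100 mm3. The monophosphate salt was gavaged daily for 20 days at 5, 10 or 15 mg/kg (free base) in acetate buffer pH 4.6/PEG300 (1:1), n = 8. Body weight and morbidity were monitored; ANOVA with Dunnett's test.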

[10] = test system: Tumour; test: Drug uptake in tumour of nude Rowett rat bearing human RT112 cells at 4.25 mg/kg, po administered as a single dose after 3 hrs by LC-MS/MS analysis; assay type: ADME, organism-based, Neoplasm, RT-112; design: dose 4.25 mg/kg, route oral; settings: in vivo
In short: (§3)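 Nude Rowett rats bearing subcutaneous RT112 tumors (n = 4) received a single gavage of monophosphate salt at 4.25 or 8.51 mg/kg free base in acetate buffer pH 4.6/PEG300. Tumors were collected at intervals after dosing, frozen and homogenized in an equal volume of ice-cold PBS. Compound levels were measured by LC-MS/MS (LOQ 3 ng/mL).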

[11] = target: Tyrosine-protein kinase Mer (Homo sapiens, UniProt Q12866); test: Inhibition of recombinant MER; in short: as §2
[12] = target: Phosphatidylinositol 4-kinase beta (Homo sapiens, UniProt Q9UBF8); test: Inhibition of PI4Kbeta by luminescent kinase assay
[13] = test system: Tumour; test: Drug uptake in tumour of nude Rowett rat bearing human RT112 cells at 4.25 mg/kg, po administered as a single dose after 24 hrs by LC-MS/MS analysis; assay type: ADME, organism-based, Neoplasm, RT-112; design: dose 4.25 mg/kg, route oral; settings: in vivo; in short: as §3
[14] = test system: Rattus norvegicus; test: Dose normalized AUC in Wistar rat at 10 mg/kg, po by LC-MS/MS analysis; assay type: ADME, organism-based; design: dose 10 mg/kg, route oral; settings: in vivo
In short: (§4)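 Female Wistar rats received either an iv femoral-vein dose of 5 mg/kg in NMP/PEG200 (1:9) or an oral dose of monophosphate salt at 10 mg/kg (free base) in acetate buffer pH 4.6/PEG300. Plasma was sampled by sublingual bleeding at 0.083–24 h (n = 4 staggered, or n = 3–4 serial). Plasma levels were measured by LC-MS/MS (LOQ 10 ng/mL).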

[15] = test system: RT-112; test: Antitumor activity against human RT112 cells xenografted in athymic nude mouse assessed as tumor stasis at 30 mg/kg, po administered for 12 days; assay type: functional, organism-based; design: dose 30 mg/kg
In short: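 Female HsdNpa:Athymic Nude-nu mice received RT112/luc1 cells (luciferase retroviral line; about 1–2×10^5 cells) into the bladder lumen. Oral treatment started 14 days after inoculation: suspension in PEG300/D5W (2:1) at 10 or 30 mg/kg/qd for 12 days. Tumor burden was measured by IVIS bioluminescence 10 min after iv D-luciferin. T/C was computed from change in light emission; ANOVA with Dunnett's test.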

[16] = test system: Mus musculus; test: Antiangiogenic activity in po dosed FVB mouse agar chamber model assessed as inhibition of b-FGF-induced angiogenesis around the capsule; assay type: functional, organism-based
In short: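 Female FVB mice implanted subcutaneously with perfluoroalkoxy-Teflon chambers holding 0.8% agar with 20 U/mL heparin, with or without dog VEGF 2 μg/mL or bFGF 0.3 μg/mL. Oral dosing at 10, 30, 50 mg/kg/day in 10% NMP/PEG300 (5 mL/kg), started before implantation and continued 3 days. Capsules were removed 24 h after the last dose. Readout was capsule weight and Tie-2 by ELISA, as % inhibition against vehicle and no-growth-factor background.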

[17] = target: Serine/threonine-protein kinase WNK1 (Homo sapiens, UniProt Q9H4A3); test: Inhibition of recombinant WNK1; in short: as §1
Sequence of Serine/threonine-protein kinase WNK1 (Q9H4A3 whole entry): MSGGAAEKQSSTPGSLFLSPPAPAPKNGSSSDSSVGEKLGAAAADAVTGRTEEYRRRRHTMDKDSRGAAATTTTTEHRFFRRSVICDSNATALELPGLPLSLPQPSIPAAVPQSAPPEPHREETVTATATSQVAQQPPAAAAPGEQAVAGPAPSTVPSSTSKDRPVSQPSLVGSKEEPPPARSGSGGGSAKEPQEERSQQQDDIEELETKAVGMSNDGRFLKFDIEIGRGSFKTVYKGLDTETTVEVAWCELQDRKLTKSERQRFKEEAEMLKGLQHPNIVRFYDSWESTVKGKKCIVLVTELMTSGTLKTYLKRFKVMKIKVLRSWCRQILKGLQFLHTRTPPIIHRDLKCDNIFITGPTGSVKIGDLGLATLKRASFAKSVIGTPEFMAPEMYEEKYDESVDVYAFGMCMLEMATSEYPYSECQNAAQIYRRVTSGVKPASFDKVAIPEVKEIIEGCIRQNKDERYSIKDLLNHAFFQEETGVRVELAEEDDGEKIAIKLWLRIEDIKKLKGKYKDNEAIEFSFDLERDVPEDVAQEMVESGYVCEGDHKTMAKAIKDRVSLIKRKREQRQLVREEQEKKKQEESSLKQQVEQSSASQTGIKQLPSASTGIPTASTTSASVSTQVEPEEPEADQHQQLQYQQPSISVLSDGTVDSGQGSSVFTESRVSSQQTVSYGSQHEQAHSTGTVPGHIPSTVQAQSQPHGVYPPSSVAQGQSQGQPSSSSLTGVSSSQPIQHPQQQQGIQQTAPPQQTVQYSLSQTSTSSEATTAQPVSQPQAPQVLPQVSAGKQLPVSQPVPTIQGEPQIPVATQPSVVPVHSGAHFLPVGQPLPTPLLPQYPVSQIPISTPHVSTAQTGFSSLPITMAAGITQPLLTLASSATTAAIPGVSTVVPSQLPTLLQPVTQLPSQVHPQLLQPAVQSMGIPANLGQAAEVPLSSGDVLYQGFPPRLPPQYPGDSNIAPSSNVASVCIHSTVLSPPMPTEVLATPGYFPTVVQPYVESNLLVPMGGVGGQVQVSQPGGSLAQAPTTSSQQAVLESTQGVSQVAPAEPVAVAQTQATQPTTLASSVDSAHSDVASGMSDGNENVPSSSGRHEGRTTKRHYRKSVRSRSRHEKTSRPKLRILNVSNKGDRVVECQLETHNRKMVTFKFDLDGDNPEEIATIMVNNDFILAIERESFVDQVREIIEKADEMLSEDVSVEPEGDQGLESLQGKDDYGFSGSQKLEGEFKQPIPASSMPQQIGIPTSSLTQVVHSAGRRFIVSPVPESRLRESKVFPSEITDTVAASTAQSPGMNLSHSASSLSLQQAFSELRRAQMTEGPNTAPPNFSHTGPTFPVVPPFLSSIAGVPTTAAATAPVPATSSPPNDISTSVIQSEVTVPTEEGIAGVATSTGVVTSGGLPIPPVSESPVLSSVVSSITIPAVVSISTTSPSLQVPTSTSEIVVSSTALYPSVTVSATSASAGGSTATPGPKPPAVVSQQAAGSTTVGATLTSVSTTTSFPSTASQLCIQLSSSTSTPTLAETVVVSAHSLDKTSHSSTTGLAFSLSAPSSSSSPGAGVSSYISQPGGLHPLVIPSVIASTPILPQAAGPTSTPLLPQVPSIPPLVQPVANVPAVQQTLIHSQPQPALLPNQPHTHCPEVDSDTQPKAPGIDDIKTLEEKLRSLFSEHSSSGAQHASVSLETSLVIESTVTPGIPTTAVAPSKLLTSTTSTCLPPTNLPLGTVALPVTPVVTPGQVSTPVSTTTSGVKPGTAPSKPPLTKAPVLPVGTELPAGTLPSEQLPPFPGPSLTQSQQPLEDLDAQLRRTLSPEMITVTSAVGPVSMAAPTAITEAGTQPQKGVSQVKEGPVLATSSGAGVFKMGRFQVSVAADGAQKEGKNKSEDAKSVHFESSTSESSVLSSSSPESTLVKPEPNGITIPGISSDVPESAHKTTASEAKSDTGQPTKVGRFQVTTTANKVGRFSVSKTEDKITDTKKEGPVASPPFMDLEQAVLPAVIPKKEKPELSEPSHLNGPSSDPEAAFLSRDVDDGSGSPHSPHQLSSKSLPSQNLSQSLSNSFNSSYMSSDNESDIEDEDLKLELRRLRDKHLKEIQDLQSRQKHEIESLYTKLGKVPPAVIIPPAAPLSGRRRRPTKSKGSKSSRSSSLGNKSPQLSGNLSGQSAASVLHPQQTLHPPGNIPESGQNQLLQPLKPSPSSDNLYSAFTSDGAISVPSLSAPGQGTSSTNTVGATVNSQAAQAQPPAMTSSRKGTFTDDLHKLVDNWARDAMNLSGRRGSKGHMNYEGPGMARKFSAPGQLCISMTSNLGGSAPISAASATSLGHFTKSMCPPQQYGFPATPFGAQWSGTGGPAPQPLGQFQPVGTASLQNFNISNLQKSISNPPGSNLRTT

[18] = Plasma clearance in RT112/luc1 cells implanted athymic nude mouse at 5 mg/kg, iv by LC/MS/MS analysis; assay type: ADME, organism-based; design: dose 5 mg/kg, route intravenous
In short: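 Female athymic nude mice carrying subcutaneous RT112/luc1 tumors (ca. 300–400 mm3). Dosing was 5 mg/kg iv by tail vein in NMP/PEG200 (1:9) or 20 mg/kg by oral gavage as a suspension in PEG300/D5W (2:1). Groups (n = 4) were sacrificed from 0.083 to 24 h. Plasma and tumor were measured by LC-MS/MS (LOQ 5 ng/mL, 10 ng/g). Noncompartmental analysis used the linear trapezoidal AUC; F was calculated from dose-normalized AUC.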

[19] = target: RAC-alpha serine/threonine-protein kinase (Homo sapiens, UniProt P31749); test: Inhibition of recombinant PKBalpha; in short: as §1
Sequence of RAC-alpha serine/threonine-protein kinase (P31749 whole entry): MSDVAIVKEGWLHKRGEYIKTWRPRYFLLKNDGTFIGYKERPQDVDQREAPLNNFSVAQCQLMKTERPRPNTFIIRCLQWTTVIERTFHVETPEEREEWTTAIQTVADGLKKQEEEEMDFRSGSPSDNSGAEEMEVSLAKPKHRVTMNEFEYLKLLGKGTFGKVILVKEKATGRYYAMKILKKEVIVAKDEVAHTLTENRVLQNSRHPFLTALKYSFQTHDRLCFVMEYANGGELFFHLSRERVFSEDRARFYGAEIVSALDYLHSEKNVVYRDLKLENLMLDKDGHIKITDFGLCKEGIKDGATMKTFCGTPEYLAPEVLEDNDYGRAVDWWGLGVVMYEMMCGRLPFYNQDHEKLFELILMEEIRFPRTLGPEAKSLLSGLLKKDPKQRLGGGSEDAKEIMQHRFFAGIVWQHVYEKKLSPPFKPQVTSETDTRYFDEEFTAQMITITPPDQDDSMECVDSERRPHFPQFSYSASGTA

[20] = Cmax in Wistar rat at 5 mg/kg, iv after 5 mins by LC-MS/MS analysis; assay type: ADME, organism-based; design: dose 5 mg/kg, route intravenous; settings: in vivo; in short: as §4
[21] = test system: UMUC3; test: Antiproliferative activity against human UM-UC-3 cells after 72 hrs; assay type: functional, cell-based; settings: UMUC3, 72 h
In short: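 Bladder cancer lines from ATCC or DSMZ were seeded in 96-well plates (RT4, RT112 at 8500 cells/well; others at 5000 cells/well) in growth medium. Compound dilutions or DMSO were added 24 h later and incubated 72 h. Cells were fixed with glutaraldehyde, stained with 0.05% methylene blue and eluted with 3% HCl, then OD650 nm was read.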

[22] = test system: Rattus norvegicus; test: Dose normalized AUC in Wistar rat at 5 mg/kg, iv by LC-MS/MS analysis; assay type: ADME, organism-based; design: dose 5 mg/kg, route intravenous; settings: in vivo; in short: as §4

IC50 [1]: > 10 µM
Cmax [2]: 420 nM
IC50 [3]: 1.1 µM
IC50 [4]: > 10 µM
IC50 [5]: 0.18 µM
IC50 [6]: > 10 µM
IC50 [7]: > 10 µM
IC50 [8]: > 10 µM
Drug uptake [10]: 0.83 nmol/g
IC50 [11]: > 10 µM
IC50 [12]: > 9 µM
Drug uptake [13]: 0.12 nmol/g
AUC/dose [14]: 0.25 µM·h
IC50 [17]: > 10 µM
clearance [18]: 55 mL/min/kg
IC50 [19]: > 10 µM
Cmax [20]: 970 nM
AUC/dose [22]: 0.49 µM·h
Structure (SMILES): CCN1CCN(c2ccc(Nc3cc(N(C)C(=O)Nc4c(Cl)c(OC)cc(OC)c4Cl)ncn3)cc2)CC1.O=P(O)(O)O [INFIGRATINIB PHOSPHATE]
Activity [9]: 9%
Activity [15]: Active
inhibition [16]: Dose-dependent effect
IC50 [21]: > 3 µM
